Data set [1] relates to MCC-3. The experiment in a line: Antitumor activity against human MCC-3 cells xenografted in NSG mouse assessed as effect on BRD4 expression at 50 mg/kg, ip administered daily for 3 weeks and measured post-last dose by immunoblotting method. Format: functional, organism-based. The essentials: (§1)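 Tumours excised at endpoint from NSG mice bearing subcutaneous flank xenografts (~100 mm3 at randomisation), dosed i.p. daily for 3 weeks, vehicle 10% 2-hydroxypropyl-β-cyclodextrin in water. Lysates resolved by SDS-PAGE, electroblotted to PVDF (200V, 2 h). Membranes blocked in 5% milk, primary antibody overnight at 4°C, then secondary 1 h, and detected by ECL.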

Data set [2] can be described thus: Antitumor activity against human MCC-3 cells xenografted in NSG mouse assessed as reduction in tumor volume at 50 mg/kg, ip administered daily for 3 weeks and measured post-last dose by caliper method relative to control. The arrangement: scale not given: the % may be the effect or the level left. It is filed as functional. In general terms: In xenograft studies the graft and the host belong to different species.

A short description of data set [3]: Toxicity in human MKL-1 cells xenografted NSG mouse assessed as effect on body weight at 50 mg/kg, ip administered daily for 3 weeks. It is filed as organism-based. The following applies: in vivo, 504 h. In outline:
(§2)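 Mice with subcutaneous xenografts dosed i.p. daily for 3 weeks (vehicle 10% 2-hydroxypropyl-β-cyclodextrin in water) and monitored daily. Toxicity judged from body weight, food and water intake, activity and general examination.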

Data set [4] in a line: Toxicity in human MKL-1 cells xenografted NSG mouse assessed as effect on general examination at 50 mg/kg, ip administered daily for 3 weeks. Format: organism-based. The following applies: in vivo, 504 h. The essentials:
as §2

The nature of data set [5]: Toxicity in human MCC-3 cells xenografted NSG mouse assessed as effect on body weight at 50 mg/kg, ip administered daily for 3 weeks. Format: organism-based. To be noted: in vivo, 504 h. In outline:
as §2

Data set [6] in a line: Toxicity in human MKL-1 cells xenografted NSG mouse assessed as effect on food intake at 50 mg/kg, ip administered daily for 3 weeks. It is filed as organism-based. The following applies: in vivo, 504 h. In outline:
as §2

Data set [7] relates to MCC-3. Kind of data set: Antitumor activity against human MCC-3 cells xenografted in NSG mouse assessed as reduction in c-Myc mRNA expression at 50 mg/kg, ip administered daily for 3 weeks and measured post-last dose by qRT-PCR analysis. It is filed as functional, organism-based. In outline: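 Excised xenograft tumours from NSG mice dosed i.p. daily for 3 weeks (vehicle 10% 2-hydroxypropyl-β-cyclodextrin in water) versus vehicle group. c-Myc mRNA measured by qRT-PCR on 3 biological replicates.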

For data set [8], the system named is MCC-3. Kind of data set: Antitumor activity against human MCC-3 cells xenografted in NSG mouse assessed as effect on H3K27Ac expression at 50 mg/kg, ip administered daily for 3 weeks and measured post-last dose by immunoblotting method. It is filed as functional, organism-based. In outline:
as §1

Data set [9] can be described thus: Toxicity in human MCC-3 cells xenografted NSG mouse assessed as effect on activity at 50 mg/kg, ip administered daily for 3 weeks. It is filed as organism-based. The following applies: in vivo, 504 h. In outline: as §2
Data set [10] in a line: Toxicity in human MCC-3 cells xenografted NSG mouse assessed as effect on food intake at 50 mg/kg, ip administered daily for 3 weeks. Format: organism-based. To be noted: in vivo, 504 h. The essentials:
as §2

A further data set concerns Mus musculus. Kind of data set: In vivo disruption of BRD4 occupancy at the putative c-Myc super-enhancer region in human MCC-3 cells xenografted NSG mouse at 50 mg/kg, ip administered daily for 3 weeks and measured post-last dose by ChIP-qPCR analysis. It is filed as functional, organism-based. In outline: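 Frozen xenograft tumours crosslinked with 1% formaldehyde for 10 min, quenched with 0.125 M glycine, lysed and sonicated. Anti-BRD4 IP on anti-rabbit IgG beads. SYBR qPCR with primers at the putative c-Myc super-enhancer, plus control regions 5000 bp up- and downstream. 3 biological replicates, vehicle versus treated.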

A short description of data set [11]: Antitumor activity against human MKL-1 cells xenografted in NSG mouse assessed as reduction in tumor volume at 50 mg/kg, ip administered daily for 3 weeks and measured post-last dose by caliper method relative to control. It is filed as functional. More on the design: scale not given: the % may be the effect or the level left. In outline: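 NSG mice with subcutaneous flank xenografts (MKL-1: 2 × 10^7 cells in matrigel), randomised at ~100 mm3 (n ≥ 7 per group). Dosed i.p. daily for 3 weeks; vehicle 10% 2-hydroxypropyl-β-cyclodextrin in water. Calipers, volume = L2 × W/2; final tumour volume, mean ± SEM, Mann-Whitney test.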

Data set [12] can be described thus: Toxicity in human MKL-1 cells xenografted NSG mouse assessed as effect on activity at 50 mg/kg, ip administered daily for 3 weeks. It is filed as organism-based. To be noted: in vivo, 504 h. The essentials: as §2
Data set [13] is described as follows: Toxicity in human MCC-3 cells xenografted NSG mouse assessed as effect on general examination at 50 mg/kg, ip administered daily for 3 weeks. Format: organism-based. The following applies: in vivo, 504 h. The essentials: as §2
Data set [14] can be described thus: Toxicity in human MKL-1 cells xenografted NSG mouse assessed as effect on water intake at 50 mg/kg, ip administered daily for 3 weeks. The following applies: in vivo, 504 h. Format: organism-based. In outline: as §2
Data set [15] in a line: Toxicity in human MCC-3 cells xenografted NSG mouse assessed as effect on water intake at 50 mg/kg, ip administered daily for 3 weeks. Format: organism-based. To be noted: in vivo, 504 h. In outline: as §2
In data set [16] the test system is MCC-3. Kind of data set: Antitumor activity against human MCC-3 cells xenografted in NSG mouse assessed as reduction in c-Myc expression at 50 mg/kg, ip administered daily for 3 weeks and measured post-last dose by immunoblotting method. Format: functional, organism-based. The essentials:
as §1

Active and inactive are the calls of the source. The rule behind the calls is not given here.

Regarding `Cc1sc2c(c1C)C(c1ccc(Cl)cc1)=N[C@@H](CC(=O)OC(C)(C)C)c1nnc(C)n1-2`, the result with MCC-3 [1] and in the data set on MCC-3 [8] was inactive. Also, the Activity in data set [2] was 75.6%; in data set [3], “Non-Toxic”; in data set [4] it was “Non-Toxic”; in data set [5] it was “Non-Toxic”; in [6], “Non-Toxic”; in [9] it was “Non-Toxic”. Also, the Activity entry in [10] is listed as “Non-Toxic”; in data set [11], 48.9%; in data set [12], “Non-Toxic”; in [13], “Non-Toxic”; in data set [14], “Non-Toxic”; in data set [15] it was “Non-Toxic”. The result in the data set on MCC-3 [7], in the data set with Mus musculus and with MCC-3 [16] was Active.

(Values after ChEMBL document CHEMBL5712887, “Disruption of BRD4 at H3K27Ac-enriched enhancer region correlates with decreased c-Myc expression in Merkel cell carcinoma” (Epigenetics, 2015).)
